Assay outcomes (PubChem)
CendR NRP1 mod: modulators of CendR peptide binding to NRP-1, primary screen, biochemical, fluorescence polarization, uHTS | Neuropilin-1 (Homo sapiens), O14786 | FAM-RPARPAR peptide binding to NRP-1 | inhibition, % at 25 µM | 360,000 compounds, 0.85% hits;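 active = inhibition or corrected inhibition above about 18%, plus a signal ratio from 0.5 to 1.5, limit read from the data, passing the limit was not always enough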
Exocytosis inh: LAMP-1 surface exposure blockers, TALL-104 cells – cell-based, flow cytometry, MLPCN library, primary screen | TALL-104 LAMP-1 surface exposure; cells stimulated with thapsigargin and PMA | 360,000 compounds, 0.66% hits | inhibition, % at 10 µM | AID 651702, 2012;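 active = inhibition above about 55%, limit read from the data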
ARFGAP1 inh: inhibitors of rat ARFGAP1 GAP activity, primary screen, biochemical, fluorescence polarization, GDP tracer. ADP-ribosylation factor GTPase-activating protein 1 (Rattus norvegicus), Q62848. Arfgap1-stimulated ARF1 GTP hydrolysis, GDP FP detection. inhibition, % at 16.5 µM. 360,000 compounds, 0.26% hits. AID 651572, 2012;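 active = inhibition above a per-plate limit, mean inhibition of low control wells plus 3 SD, cut at about 25% in these data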;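 note: 0% = DMSO wells with enzyme and 100% = wells lacking Arfgap1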
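Replicates: Single well per compound | Assay system: Truncated rat Arfgap1 GAP domain | Control set: No-Arfgap1 wells (100%) versus DMSO full-reaction wells (0%) | Times: Enzyme reaction 120 min at 25 °C after 20 min preincubation | Reagent: Human ARF1(Δ1-17)-GTP substrate | Measured by: Tracer-displacement fluorescence polarization with EDTA stop, 620/688 nm | Measure: Percent inhibition of Arfgap1-stimulated GTP hydrolysis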
V-ATPase pHluor: regulators of yeast V-ATPase proton pumping, primary screen, pHLuorin cytosolic pH fluorescence. S. cerevisiae. AID 504577, 2011. 350,000 compounds, 0.37% hits. response, % at 10 µM; in the data active = response mostly above about 7.3%, no sharp cut-off; inactive = mostly below about 5.4%; note: actives read high
ASAP1 GAP inh: inhibitors of human ASAP1 ArfGAP activity, primary screen, biochemical, fluorescence polarization; Arf-GAP with SH3 domain, ANK repeat and PH domain-containing protein 1 (Homo sapiens), …; ASAP1-stimulated ARF1 GTP hydrolysis, GDP FP detection; inhibition, % at 16.5 µM; 360,000 compounds, 0.19% hits; AID 624377, 2012; in the data active = inhibition above about 25%;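 note: 0% = vehicle with enzyme and substrate and 100% = no enzyme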
Exocytosis CP01: inhibitors of lytic granule exocytosis, confirmation, TALL-104 cells, flow cytometry, Cherry Pick01. 1,500 compounds, 11% hits. inhibition, % at 10 µM. shares compounds with Exocytosis inh. LAMP-1 externalization; stimulated with PMA plus thapsigargin. AID 651954, 2012; in the data active = inhibition above about 60%;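 note: 0% = stimulated vehicle wells and 100% = unstimulated wells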
* = called active by the depositor; x = no result given. This is a sample that favours compounds with a hit; in the whole collection about 2.2% have one here.

SMILES	CendR NRP1 mod	Exocytosis inh	ARFGAP1 inh	V-ATPase pHluor	ASAP1 GAP inh	Exocytosis CP01
C[C@H]1CN([C@@H](C)CO)C(=O)CCCn2cc(nn2)CO[C@@H]1CN(C)S(=O)(=O)c1ccc(F)cc1	x	x	16	x	2	x
CC(C)(C)c1ccc(NC(=O)CN2C(=O)NC(C)(C3CC3)C2=O)cc1 (centres undefined)	-4	-2	5	4	3	x
CN1NC(=O)c2ccccc2NC1=S	x	x	7	x	1	x
Cn1nc(C(F)(F)F)c2cc(C(=O)Nc3ccc(F)cc3)sc21	-7	12	5	-1	2	x
COc1ccccc1N1CCN(CC(=O)NCC2CCCO2)CC1 (centres undefined)	5	58*	5	-2	-4	-13
COc1ccc(C2(C(=O)N3CCCC3)CCOCC2)cc1OC	3	-4	9	5	6	x
COC(=O)CCC(=O)N(CCN(Cc1ccccc1)C(=O)CCC(=O)OC)Cc1ccccc1	0	1	-4	14	-12	x
CCOc1ccc(N2C(=O)c3ccccc3NC2(C)CC)cc1 (centres undefined)	-4	-5	0	-1	-3	x
CCOC(=O)C(NC(C)=O)(Nc1ccc(F)cc1)C(F)(F)F (centres undefined)	10	3	-1	-7	-10	x
CCc1nc2sc(C(C)=O)c(N)c2c2c1CCCC2	10	64*	-1	-5	-1	-11
COc1cc2c(cc1OC)CN(c1ccc([N+](=O)[O-])cc1Cl)CC2	-7	70*	-5	-1	2	-8
CC1CC(C)CN(C(=O)c2ccc(-c3ccc([N+](=O)[O-])cc3)o2)C1 (centres undefined)	14	74*	-6	10	-2	-12
O=C(Cc1ccc(Cl)cc1)Nc1ccc(CN2CCCCC2)cc1	-8	56*	2	1	20	-4
CCc1ccccc1N(C)S(=O)(=O)c1ccc(-c2cc(C)no2)s1	10	68*	1	0	-1	-10
CCOC(=O)c1ccccc1NC(=O)CSc1ccc(-c2ccccn2)nn1	14	106*	3	2	12	-14
Clc1ccc(CN2CCc3c([nH]c4ccccc34)C2)cc1Cl	9	58*	4	-2	4	-4
O=C(c1ccco1)N(CCC(c1ccccc1)c1ccco1)Cc1ccc(F)cc1 (centres undefined)	-3	59*	x	11	x	-11
COc1ccc(C(=O)C(CCCCC(CN(C)C)C(=O)c2ccc(OC)cc2)CN(C)C)cc1 (centres undefined)	1	21	-1	2	-17	x
COc1ccc(NC(=O)CSc2nnc(C)n2N)cc1S(=O)(=O)N1CCCCC1	-1	0	2	0	-10	x
CCCCN(CC(O)COc1cccc(C)c1)CC(O)COc1cccc(C)c1 (centres undefined)	8	83*	16	0	9	-4
O=C(NCc1ccccc1Cl)c1ccncc1	-4	66*	3	6	8	-4
Cc1ccc(-n2nc3ccc(NC(=O)C(C)C)cc3n2)cc1	-6	1	-1	-2	1	x
CC1=NOC(=O)/C1=C/c1ccc(-c2ccc(Cl)cc2)o1	-90	78*	x	0	x	101*
COc1cc(/C=C(/C#N)c2nc3ccccc3[nH]2)ccc1OCc1ccc(C(=O)O)o1	-91	-2	6	1	1	x
Cc1ccc(S(=O)(=O)c2nc(-c3ccccc3)oc2SCC(=O)NCC2CCCO2)cc1 (centres undefined)	2	9	10	1	8	x
SMILES	CendR NRP1 mod	Exocytosis inh	ARFGAP1 inh	V-ATPase pHluor	ASAP1 GAP inh	Exocytosis CP01
CCOC(=O)c1c(CN2CCN(CCO)CC2)n(-c2ccccc2)c2cc(Br)c(O)cc12	-13	79*	-2	-3	16	-1
COc1c2ccoc2c(OC[C@@H](O)C(C)(C)O)c2oc(=O)ccc12	1	63*	1	-1	3	-5
Cc1ccc(S(=O)(=O)N(C)c2cccc3c2S(=O)(=O)N([C@H](C)c2ccccc2)C[C@@H](COCc2ccccc2)O3)cc1	x	x	-2	x	5	x
COc1ccc(C(=O)CCN2CCN(c3ccc(OC)cc3)CC2)cc1	4	101*	4	1	3	-4
Cc1ccc(-c2nnc(CSc3nnc(COc4ccccc4)n3-c3ccc(C)cc3)o2)cc1	1	76*	6	2	5	-2
COc1cc(NC(=O)c2cccs2)c(OC)cc1NC(=O)CCC(=O)Nc1cccc2ncccc12	-1	60*	-6	-2	-3	-3
CNCc1ccccc1Sc1cc(O)ccc1O	-11	73*	-4	2	-1	9
O=C(CCS(=O)(=O)c1ccccc1)N(CCCN1CCOCC1)c1nc2ccccc2s1	1	58*	13	5	-1	-9
Cc1ccc2c(CN(C)Cc3ccc(OC(F)F)cc3)cc(=O)oc2c1C	16	84*	-7	-4	-9	-12
CCOc1cc(CNCCc2ccc(S(N)(=O)=O)cc2)ccc1OCc1ccc(Cl)cc1	-9	103*	11	1	-14	94*
Nc1[nH]c(C(=O)c2ccc(Cl)cc2)c(-c2ccc(Br)cc2)c1C(=O)NCCc1c[nH]c2ccccc12	x	x	5	x	2	x
Cc1ccc2oc(=O)n(CCOc3ccccc3C)c2c1	38*	64*	1	4	-3	-13
CCOC(=O)C1=C(C(=O)OCC)C2N(Cc3ccc(C(F)(F)F)cc3)c3ccccc3[C@@]23C[C@@H](C(=O)OC)N(S(=O)(=O)c2ccccc2C)C3=N1 (some centres undefined)	x	x	-8	x	3	x
N=c1n(CC(=O)c2ccc(Br)s2)c2ccccc2n1Cc1ccccc1	-3	77*	-4	6	12	45
CC1(C)Cc2c(sc(NC(=O)C(=O)N3CCCC3)c2C#N)CO1	0	0	15	0	-2	x
COC(=O)C1=C(C)N(Cc2ccccc2C(F)(F)F)C(=NCc2cc(OC)c(OC)c(OC)c2)NC1c1cccc(Cl)c1 (centres undefined)	x	x	13	x	-4	x
CC(=O)c1sc(NC(=O)CS(=O)(=O)c2ccccc2)nc1C	0	-6	1	0	7	x
Cc1oc(-c2ccccc2)cc1C(=O)Nc1cccc(/C=C\C(=O)O)c1	-13	1	7	-1	0	x
Cc1noc(C)c1NC(=O)Nc1cccc2c1O[C@@H](CN(C)C)[C@@H](C)CN([C@H](C)CO)C2=O	10	-12	-10	-5	3	x
C=CC[C@]12C[C@@]3(O[C@H](c4ccccn4)N=C3C[C@H](c3ccc(OC)cc3)[C@H]1C)N(C1CCN(Cc3ccccc3)CC1)C2=O	x	x	11	x	6	x
